Measurements from ChEMBL document CHEMBL3259538, “Identification of the stereochemical requirements in the 4-aryl-2-cycloalkylidenhydrazinylthiazole scaffold for the design of selective human monoamine oxidase B inhibitors” (Bioorg Med Chem, 2014).

Columns and labels:
[1] = target: T1, Amine oxidase [flavin-containing] A (Homo sapiens, UniProt P21397); assay: Inhibition of human recombinant MAO-A expressed in baculovirus-infected BTI-TN-5B1-4 cell microsomes assessed as decrease in H2O2 production using p-tyramine as substrate preincubated for 15 mins by Amplex Red reagent based fluorimetric method
T1 sequence (P21397 whole entry): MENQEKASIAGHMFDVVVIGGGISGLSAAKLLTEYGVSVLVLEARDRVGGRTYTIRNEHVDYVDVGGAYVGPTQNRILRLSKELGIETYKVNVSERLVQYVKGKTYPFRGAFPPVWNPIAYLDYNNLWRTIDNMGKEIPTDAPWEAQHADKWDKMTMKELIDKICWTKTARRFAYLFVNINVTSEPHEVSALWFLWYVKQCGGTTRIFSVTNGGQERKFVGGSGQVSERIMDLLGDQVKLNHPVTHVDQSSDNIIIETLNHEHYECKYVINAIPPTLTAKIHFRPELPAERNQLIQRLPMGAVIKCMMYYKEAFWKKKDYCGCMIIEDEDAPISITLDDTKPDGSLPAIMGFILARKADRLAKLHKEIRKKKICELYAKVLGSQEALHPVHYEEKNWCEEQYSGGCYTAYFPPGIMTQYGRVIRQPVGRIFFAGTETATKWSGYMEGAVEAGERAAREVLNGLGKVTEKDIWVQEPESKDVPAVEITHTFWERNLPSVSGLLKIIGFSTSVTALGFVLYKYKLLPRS

[2] = tested on: BTI-TN-5B1-4; assay: Selectivity index, ratio of IC50 for human recombinant MAO-A expressed in baculovirus-infected BTI-TN-5B1-4 cell microsomes to IC50 for human recombinant MAO-B expressed in baculovirus-infected BTI-TN-5B1-4 cell microsomes
[3] = target: T2, Amine oxidase [flavin-containing] B (Homo sapiens, UniProt P27338); assay: biochemical; assay type: cell-based, BTI-TN-5B1-4
T2 sequence (P27338 whole entry): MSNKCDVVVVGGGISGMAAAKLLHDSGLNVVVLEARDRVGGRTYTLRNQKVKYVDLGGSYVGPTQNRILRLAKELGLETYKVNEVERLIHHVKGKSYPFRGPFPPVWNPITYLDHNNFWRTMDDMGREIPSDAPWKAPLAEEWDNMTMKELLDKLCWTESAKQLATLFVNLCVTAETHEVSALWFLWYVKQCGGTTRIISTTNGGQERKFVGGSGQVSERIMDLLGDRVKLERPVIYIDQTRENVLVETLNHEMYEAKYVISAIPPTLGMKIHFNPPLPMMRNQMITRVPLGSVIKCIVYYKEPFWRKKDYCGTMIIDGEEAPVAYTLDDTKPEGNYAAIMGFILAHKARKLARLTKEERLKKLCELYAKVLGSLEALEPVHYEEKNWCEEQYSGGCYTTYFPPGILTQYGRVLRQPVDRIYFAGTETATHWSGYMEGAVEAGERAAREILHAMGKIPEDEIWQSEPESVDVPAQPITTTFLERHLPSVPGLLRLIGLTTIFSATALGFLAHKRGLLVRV

[4] = target: T1, Amine oxidase [flavin-containing] A; assay: Inhibition of human recombinant MAO-A expressed in baculovirus-infected BTI-TN-5B1-4 cell microsomes assessed as decrease in H2O2 production using p-tyramine as substrate at 100 uM preincubated for 15 mins by Amplex Red reagent based fluorimetric method; conditions: bti-tn-5b1-4, 100 µM
How it was run: (§1)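 Microsomal enzyme in 0.05 M sodium phosphate, pH 7.4. The enzyme amount was adjusted so that controls oxidize 165 pmol p-tyramine/min. Drug and enzyme were preincubated for 15 min at 37 °C. Final 200 µM Amplex Red and 1 U/mL HRP were then added. Resorufin fluorescence (ex 545/em 590 nm) was read linearly over 15 min at 37 °C. Background without enzyme was subtracted, and drug interference was checked with Amplex Red alone.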

[5] = target: T2, Amine oxidase [flavin-containing] B; assay: Inhibition of human recombinant MAO-B expressed in baculovirus-infected BTI-TN-5B1-4 cell microsomes assessed as decrease in H2O2 production using p-tyramine as substrate at 1 mM preincubated for 15 mins by Amplex Red reagent based fluorimetric method; conditions: bti-tn-5b1-4, 1000 µM; how it was run: as §1

Row | SMILES | IC50 [1] [µM] | IC50 [3] [nM] | inhibition (INH) [4] | inhibition (INH) [5] | Ratio IC50 [2]
1 | C[C@@H]1CC/C(=N\Nc2nc(-c3ccc(F)cc3F)cs2)C1 | 13.1 | 5.06 | – | – | 2580
2 | CC1CCC/C1=N\Nc1nc(-c2ccc([N+](=O)[O-])cc2)cs1 (mixture of isomers) | 19.2 | 8.31 | – | – | 2310
3 | CC1CC/C(=N\Nc2nc(-c3ccc([N+](=O)[O-])cc3)cs2)C1 (mixture of isomers) | – | 376 | Not Active | – | > 266
4 | CC1CC/C(=N\Nc2nc(-c3ccc(C#N)cc3)cs2)C1 (mixture of isomers) | 11.1 | 227 | – | – | 49
5 | O=C1Nc2ccccc2C1=O [ISATIN] | – | – | Not Active | – | –
6 | O=C(NCCN1CCOCC1)c1ccc(Cl)cc1 [MOCLOBEMIDE] | – | – | – | Not Active | –

Now from value to compound, other results behind:

Row | IC50 [1] [µM] | IC50 [3] [nM] | inhibition (INH) [4] | inhibition (INH) [5] | SMILES | Ratio IC50 [2]
7 | 13.8 | 2.91 | – | – | C[C@@H]1CC/C(=N/Nc2nc(-c3ccc(F)cc3F)cs2)C1 | 4740
8 | 15.5 | 5.32 | – | – | C[C@@H]1CCC(=NNc2nc(-c3ccc(F)cc3F)cs2)C1 | 2920
9 | 16.9 | 9.34 | – | – | CC1CC/C(=N\Nc2nc(-c3ccc(F)cc3F)cs2)C1 (mixture of isomers) | 1810
